The source made the active and inactive calls. No cut-off for these calls is given here.
Tests used:
Mus musculus [1] = test: Induction of flushing response in ip dosed C57/BL6 mouse; assay type: organism-based, C57Bl/6; settings: in vivo
Method in brief: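 Male C57Bl/6 mice, 8-10 weeks, anesthetized with Nembutal i.p. (80 mg/10 ml/kg). Laser Doppler perfusion imaging centred on the ventral right ear. After a 3 min baseline, vehicle or agonist is given i.p. (5 ml/kg) and readings continue about 15 min. Output is % change from pre-injection baseline, 3-26 animals per group.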

Adipocyte = test: Inhibition of isoproterenol-induced lipolysis in human subcutaneous adipocytes after 5 hrs
Rattus norvegicus = test: Reduction of free fatty acid level in po dosed Sprague-Dawley rat plasma relative to baseline; assay type: functional; parameters: scale not given: the % may be the effect or the level left
Method in brief: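 Male Sprague-Dawley rats, 7-10 weeks (~350 g), jugular vein cannulated, fasted 16 hr. Baseline blood drawn, then oral vehicle (PBS, 5% HPBCD or 0.5% methylcellulose) or drug at 2 ml/kg. Blood sampled via cannula at set times; serum NEFA assayed by NEFA-C kit, A550. Expressed as % baseline FFA, four or more independent experiments.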

Mus musculus [2] = test: Reduction of free fatty acid level in ip dosed C57/BL6 mouse plasma after 10 mins; assay type: functional, organism-based; settings: C57Bl/6
Method in brief: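 Male C57Bl/6 mice, 8-10 weeks (~25 g), fasted 16 hr, dosed i.p. with compound in PBS or PBS vehicle (5 ml/kg). Killed after 10 min; cardiac blood taken and serum obtained by centrifugation at 4°C. NEFA measured colorimetrically with the NEFA-C two-reagent kit, 37°C incubations, A550. Three or more experiments in triplicate; one-way ANOVA with Bonferroni.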

Mus musculus [3] = test: Inhibition of nicotinic acid induced flushing response in ip dosed C57/BL6 mouse; assay type: functional, organism-based; settings: C57Bl/6
Method in brief: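 Laser Doppler ear flushing in anesthetized male C57Bl/6 mice. Vehicle or competing agonist is given i.p. together with Nembutal, 10 min before baseline. After a 3 min baseline, nicotinic acid 30 mg/kg i.p. is injected. Response is % change from pre-nicotinic acid baseline, 5 or 11 animals per group.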

EC50 (Adipocyte) | SMILES | Activity (Mus musculus [1]) | Activity (Rattus norvegicus) | Activity (Mus musculus [2]) | Activity (Mus musculus [3])
0.9 µM | O=C(O)c1cccnc1 [NIACIN] | Toxic |  |  | 
1.4 µM | Cc1cc(C(=O)O)n[nH]1 | Toxic | 75% | Dose-dependent effect | 
103 µM | O=C(O)c1cc(Cc2cccc(Br)c2)[nH]n1 | Non-toxic | 75% | Dose-dependent effect | 
 | O=C(O)c1cc(Cc2cccc(Cl)c2)[nH]n1 | Non-toxic |  |  | 
32.6 µM | O=C(O)c1cc(Cc2cccc(F)c2)[nH]n1 | Non-toxic | 75% | Dose-dependent effect | 
 | CC(C)c1cc(C(=O)O)n[nH]1 | Non-toxic | 75% | Dose-dependent effect | 
5.3 µM | Cc1cc(C(=O)O)on1 | Toxic | 75% |  | 
72.5 µM | O=C(O)c1cc(Cc2cccc(Cl)c2)n[nH]1 |  | 75% | Dose-dependent effect | Active

Source: ChEMBL document CHEMBL1147980, “Nicotinic acid receptor agonists differentially activate downstream effectors” (J Biol Chem, 2007)
